# Measured values published in ChEMBL document CHEMBL1146217, “Growth inhibition of Mycobacterium bovis, Mycobacterium tuberculosis and Mycobacterium avium in vitro: effect of 1-beta-D-2'-arabinofuranosyl and 1-(2'-deoxy-2'-fluoro-beta-D-2'-ribofuranosyl) pyrimidine nucleoside analogs” (J Med Chem, 2007).
# How the values were obtained:
# [1] = test system: Mycobacterium tuberculosis; experiment: Antimycobacterial activity against Mycobacterium tuberculosis H37Ra at 10 ug/mL by microplate Alamar blue assay; format: functional
# Procedure, shortened: (§1)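 MABA with M. bovis BCG, M. tuberculosis H37Ra or M. avium ATCC 25291. DMSO stocks (10 mg/mL) diluted in 7H9GC; final inoculum 2.5 × 10⁵ CFU/mL. Incubated 6 days, then alamar blue plus Tween 80 added and read by fluorescence after about 24 h. […]. Tested in triplicate at 100, 50, 10 and 1 µg/mL; two experiments, mean reported.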
# Vero = experiment: Toxicity against Vero cells after 3 days by MTT test; format: cell-based; conditions: chlorocebus sabaeus, 72 h
# Procedure, shortened: (§2)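 MTT viability assay. Vero or HFF cells seeded at 2.5 × 10⁵ cells/well and left to attach 6-8 h. Exposed to compound at 100, 50, 25, 12.5, 6.3 and 1.5 µg/mL for 3 days at 37 °C, with a DMSO control. MTT added for 4 h, then solubilized overnight; absorbance read at 560-650 nm.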
# Mycobacterium avium [2] = experiment: Antimycobacterial activity against Mycobacterium avium ATCC 25291 at 50 ug/mL by microplate Alamar blue assay; format: functional; procedure, shortened: as §1
# Mycobacterium avium [3] = experiment: Antimycobacterial activity against Mycobacterium avium ATCC 25291 at 100 ug/mL by microplate Alamar blue assay; format: functional; procedure, shortened: as §1
# [4] = test system: Mycobacterium tuberculosis; experiment: Antimycobacterial activity against Mycobacterium tuberculosis H37Ra at 50 ug/mL by microplate Alamar blue assay; format: functional; procedure, shortened: as §1
# [5] = test system: Mycobacterium tuberculosis; experiment: Antimycobacterial activity against Mycobacterium tuberculosis H37Ra at 1ug/mL by microplate Alamar blue assay; format: functional; procedure, shortened: as §1
# [6] = test system: Mycobacterium tuberculosis; experiment: Antimycobacterial activity against Mycobacterium tuberculosis H37Ra by microplate Alamar blue assay; format: functional
# Procedure, shortened: (§3)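 Same alamar blue microplate setup (7H9GC, 2.5 × 10⁵ CFU/mL, 6 days, then dye read after about 24 h), using 2-fold compound dilutions. MIC90 is the lowest concentration giving about 90% inhibition relative to bacteria-only wells after background subtraction. Visual MIC is the lowest concentration preventing the blue-to-pink change.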
# [7] = test system: Mycobacterium tuberculosis; experiment: Antimycobacterial activity against Mycobacterium tuberculosis H37Ra at 100 ug/mL by microplate Alamar blue assay; format: functional; procedure, shortened: as §1
# Mycobacterium avium [8] = experiment: Antimycobacterial activity against Mycobacterium avium ATCC 25291 by microplate Alamar blue assay; format: functional; procedure, shortened: as §3
# [9] = Toxicity against human foreskin fibroblast cells after 3 days by MTT test; format: cell-based; procedure, shortened: as §2
# Listeria monocytogenes = experiment: Antibacterial activity Listeria monocytogenes ATCC 15313 after 16 to 20 hrs by broth microdilution method; format: functional; conditions: for MIC: Listeria monocytogenes, ATCC 15313
# Procedure, shortened: (§4)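 Broth microdilution MIC. Exponentially growing bacteria diluted in sterile liquid medium to a final inoculum of 1 × 10⁴ CFU/mL. Cultured with compound dilutions for 16-20 h; compounds tested at 100, 50, 10 and 1 µg/mL. MIC taken as the concentration giving 100% inhibition of bacterial growth.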
# Escherichia coli = experiment: Antibacterial activity against Escherichia coli ATCC 25922 after 16 to 20 hrs by broth microdilution method; format: functional; conditions: Escherichia coli, ATCC 25922; procedure, shortened: as §4
# Bacillus subtilis = experiment: Antibacterial activity against Bacillus subtilis ATCC 6633 after 16 to 20 hrs by broth microdilution method; format: functional; conditions: Bacillus subtilis, ATCC 6633; procedure, shortened: as §4
# Streptococcus pneumoniae = experiment: Antibacterial activity Streptococcus pneumoniae ATCC 49619 after 16 to 20 hrs by broth microdilution method; format: functional; conditions: for MIC: Streptococcus pneumoniae, ATCC 49619; procedure, shortened: as §4
# Staphylococcus aureus = experiment: Antibacterial activity against Staphylococcus aureus ATCC 25923 after 16 to 20 hrs by broth microdilution method; format: functional; conditions: for MIC: Staphylococcus aureus, ATCC 25923; procedure, shortened: as §4
# Salmonella typhimurium = experiment: Antibacterial activity against Salmonella Typhimurium after 16 to 20 hrs by broth microdilution method; format: functional, Salmonella enterica subsp. enterica serovar Typhimurium; conditions: Salmonella enterica; procedure, shortened: as §4
# [10] = test system: Staphylococcus epidermidis; experiment: Antibacterial activity against Staphylococcus epidermidis ATCC 14990 after 16 to 20 hrs by broth microdilution method; format: functional; conditions: for MIC: Staphylococcus epidermidis, ATCC 14990; procedure, shortened: as §4
# Proteus vulgaris = experiment: Antibacterial activity against Proteus vulgaris ATCC 49132 after 16 to 20 hrs by broth microdilution method; format: functional; procedure, shortened: as §4
# Enterococcus faecalis = experiment: Antibacterial activity Enterococcus faecalis ATCC 29212 after 16 to 20 hrs by broth microdilution method; format: functional; conditions: for MIC: Enterococcus faecalis, ATCC 29212; procedure, shortened: as §4
# Klebsiella aerogenes = experiment: Antibacterial activity against Enterobacter aerogenes after 16 to 20 hrs by broth microdilution method; format: functional; conditions: Klebsiella aerogenes; procedure, shortened: as §4
# Streptococcus pyogenes = experiment: Antibacterial activity Streptococcus pyogenes ATCC 19615 after 16 to 20 hrs by broth microdilution method; format: functional; conditions: for MIC: Streptococcus pyogenes, ATCC 19615; procedure, shortened: as §4
# Pseudomonas aeruginosa = experiment: Antibacterial activity against Pseudomonas aeruginosa […] after 16 to 20 hrs by broth microdilution method; format: functional; conditions: Pseudomonas aeruginosa, ATCC 13048; procedure, shortened: as §4
compound,measurement,setting,value
CCCCCCCCCCC#Cc1cn([C@@H]2O[C@H](CO)[C@@H](O)[C@@H]2O)c(=O)[nH]c1=O,inhibition at 10 µg/mL,[1],100%
same,CC10,Vero,> 100 µg/mL
same,inhibition at 50 µg/mL,Mycobacterium avium [2],55%
same,inhibition at 100 µg/mL,Mycobacterium avium [3],100%
same,inhibition at 50 µg/mL,[4],100%
same,inhibition at 1 µg/mL,[5],75%
same,MIC90,[6],1 µg/mL
same,inhibition at 100 µg/mL,[7],100%
same,MIC90,Mycobacterium avium [8],50 µg/mL
same,CC50 at 72 h,[9],> 100 µg/mL
CCCCCCCCCCCC#Cc1cn([C@@H]2O[C@H](CO)[C@@H](O)[C@@H]2O)c(=O)[nH]c1=O,inhibition at 10 µg/mL,[1],50%
same,CC10,Vero,> 100 µg/mL
same,inhibition at 100 µg/mL,Mycobacterium avium [3],25%
same,inhibition at 50 µg/mL,[4],100%
same,MIC90,[6],10 µg/mL
same,inhibition at 100 µg/mL,[7],100%
same,CC50 at 72 h,[9],> 100 µg/mL
O=c1[nH]c(=O)n([C@@H]2O[C@H](CO)[C@@H](O)[C@H]2F)cc1Cl,inhibition at 100 µg/mL,Mycobacterium avium [3],0%
same,inhibition at 100 µg/mL,[7],20%
Cc1cn([C@@H]2O[C@H](CO)[C@@H](O)[C@H]2F)c(=O)[nH]c1=S,inhibition at 100 µg/mL,Mycobacterium avium [3],0%
same,inhibition at 100 µg/mL,[7],25%
O=c1[nH]c(=O)n([C@@H]2O[C@H](CO)[C@@H](O)[C@@H]2O)cc1C(O)C(Cl)Cl (some centres undefined),inhibition at 100 µg/mL,Mycobacterium avium [3],0%
same,inhibition at 100 µg/mL,[7],0%
O=c1[nH]c(=O)n([C@@H]2O[C@H](CO)[C@@H](O)[C@@H]2O)cc1C(O)CI (some centres undefined),inhibition at 100 µg/mL,Mycobacterium avium [3],0%
same,inhibition at 100 µg/mL,[7],0%
O=C(O)C(I)C(O)c1cn([C@@H]2O[C@H](CO)[C@@H](O)[C@H]2F)c(=O)[nH]c1=O (some centres undefined),inhibition at 100 µg/mL,Mycobacterium avium [3],0%
same,inhibition at 100 µg/mL,[7],0%
O=c1[nH]c(=O)n([C@@H]2O[C@H](CO)[C@@H](O)[C@@H]2O)cc1Cl,inhibition at 100 µg/mL,Mycobacterium avium [3],0%
same,inhibition at 100 µg/mL,[7],0%
O=c1[nH]c(=S)ccn1[C@@H]1O[C@H](CO)[C@@H](O)[C@@H]1O,inhibition at 100 µg/mL,Mycobacterium avium [3],0%
same,inhibition at 100 µg/mL,[7],0%
CCCCCC#Cc1cn([C@@H]2O[C@H](CO)[C@@H](O)[C@H]2F)c(=O)[nH]c1=O,CC10,Vero,> 100 µg/mL
same,inhibition at 100 µg/mL,Mycobacterium avium [3],0%
same,inhibition at 100 µg/mL,[7],50%
same,CC50 at 72 h,[9],> 100 µg/mL
O=c1[nH]c(=S)ccn1[C@@H]1O[C@H](CO)[C@@H](O)[C@H]1F,inhibition at 100 µg/mL,Mycobacterium avium [3],0%
same,inhibition at 100 µg/mL,[7],25%
CCOC(=O)/C=C/c1cn([C@@H]2O[C@H](CO)[C@@H](O)[C@@H]2O)c(=O)[nH]c1=O,inhibition at 100 µg/mL,Mycobacterium avium [3],0%
same,inhibition at 100 µg/mL,[7],0%
CCCCCCCCC#Cc1cn([C@@H]2O[C@H](CO)[C@@H](O)[C@H]2F)c(=O)[nH]c1=O,Inhibition,Listeria monocytogenes,100%
same,MIC,Listeria monocytogenes,100 µg/mL
same,MIC,Escherichia coli,> 100 µg/mL
same,MIC,Bacillus subtilis,> 100 µg/mL
same,Inhibition,Streptococcus pneumoniae,100%
same,MIC,Streptococcus pneumoniae,100 µg/mL
same,inhibition at 10 µg/mL,[1],50%
same,CC10,Vero,> 100 µg/mL
same,Inhibition,Staphylococcus aureus,100%
same,MIC,Staphylococcus aureus,100 µg/mL
same,MIC,Salmonella typhimurium,> 100 µg/mL
same,inhibition at 100 µg/mL,Mycobacterium avium [3],50%
same,Inhibition,[10],100%
same,MIC,[10],100 µg/mL
same,inhibition at 50 µg/mL,[4],100%
same,MIC,Proteus vulgaris,> 100 µg/mL
same,inhibition at 1 µg/mL,[5],25%
same,MIC90,[6],50 µg/mL
same,Inhibition,Enterococcus faecalis,100%
same,MIC,Enterococcus faecalis,100 µg/mL
same,inhibition at 100 µg/mL,[7],100%
same,MIC,Klebsiella aerogenes,> 100 µg/mL
same,Inhibition,Streptococcus pyogenes,100%
same,MIC,Streptococcus pyogenes,100 µg/mL
same,MIC,Pseudomonas aeruginosa,> 100 µg/mL
same,CC50 at 72 h,[9],> 100 µg/mL
O=C(O)/C=C/c1cn([C@@H]2O[C@H](CO)[C@@H](O)[C@H]2F)c(=O)[nH]c1=O,inhibition at 100 µg/mL,Mycobacterium avium [3],0%
same,inhibition at 100 µg/mL,[7],0%
NNC(=O)c1ccncc1 [ISONIAZID],MIC,Listeria monocytogenes,> 100 µg/mL
same,MIC,Escherichia coli,> 100 µg/mL
same,MIC,Bacillus subtilis,> 100 µg/mL
same,MIC,Streptococcus pneumoniae,> 100 µg/mL
same,MIC,Staphylococcus aureus,> 100 µg/mL
same,MIC,Salmonella typhimurium,> 100 µg/mL
same,MIC,[10],> 100 µg/mL
same,MIC,Proteus vulgaris,> 100 µg/mL
same,MIC,Enterococcus faecalis,> 100 µg/mL
same,MIC,Klebsiella aerogenes,> 100 µg/mL
same,MIC,Streptococcus pyogenes,> 100 µg/mL
same,MIC,Pseudomonas aeruginosa,> 100 µg/mL
